Reference: ChEMBL document CHEMBL1817665, “Synthesis and identification of β-aryloxyquinolines and their pyrano[3,2-c]chromene derivatives as a new class of antimicrobial and antituberculosis agents” (2011)
Values after ≈ are worked out from the molar mass of the structure shown.

What was measured:
Aspergillus fumigatus = assay: […] activity against 10^8 CFU/mL Aspergillus fumigatus MTCC 3008 by NCCLS M100-S12(M7) broth microdilution method; format: functional
Streptococcus pneumoniae = assay: Antibacterial activity against 10^8 CFU/mL Streptococcus pneumoniae MTCC 1936 by NCCLS M100-S12(M7) broth microdilution method; format: functional
How it was run: (§1)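 Broth microdilution in Mueller Hinton broth. Inoculum was adjusted by turbidity to 10^8 CFU/mL. Compounds came from 2000 µg/mL DMSO stocks. Primary screen used 500, 250 and 200 µg/mL; actives were retested at 100, 62.5, 50 and 25 µg/mL. Tubes were incubated overnight at 37 °C. […] A known-sensitivity organism was run in parallel.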

Escherichia coli = assay: Antibacterial activity against 10^8 CFU/mL Escherichia coli MTCC 443 by NCCLS M100-S12(M7) broth microdilution method; format: functional; how it was run: as §1
[1] = test system: Mycobacterium tuberculosis; assay: Antituberculosis activity against Mycobacterium tuberculosis H37Rv at 250 ug/mL after 24 hrs by Lowenstein-Jensen method; format: functional
Vibrio cholerae = assay: Antibacterial activity against 10^8 CFU/mL Vibrio cholerae MTCC 3906 by NCCLS M100-S12(M7) broth microdilution method; format: functional; how it was run: as §1
Clostridium tetani = assay: Antibacterial activity against 10^8 CFU/mL Clostridium tetani MTCC 449 by NCCLS M100-S12(M7) broth microdilution method; format: functional; how it was run: as §1
Candida albicans = assay: […] activity against 10^8 CFU/mL Candida albicans MTCC 227 by NCCLS M100-S12(M7) broth microdilution method; format: functional
Bacillus subtilis = assay: Antibacterial activity against 10^8 CFU/mL Bacillus subtilis MTCC 441 by NCCLS M100-S12(M7) broth microdilution method; format: functional; how it was run: as §1
Salmonella typhi = assay: Antibacterial activity against 10^8 CFU/mL Salmonella typhi MTCC 98 by NCCLS M100-S12(M7) broth microdilution method; format: functional, Salmonella enterica subsp. enterica serovar Typhi; settings: Salmonella enterica; how it was run: as §1
[2] = test system: Mycobacterium tuberculosis; assay: Antituberculosis activity against Mycobacterium tuberculosis H37Rv after 24 hrs by Lowenstein-Jensen method; format: functional

Compound | MIC99 (Aspergillus fumigatus) [mg/L] | MIC99 (Streptococcus pneumoniae) [mg/L] | MIC99 (Escherichia coli) [mg/L] | inhibition at 250 µg/mL [1] [%] | MIC99 (Vibrio cholerae) [mg/L] | MIC99 (Clostridium tetani) [mg/L] | MIC99 (Candida albicans) [mg/L] | MIC99 (Bacillus subtilis) [mg/L] | MIC99 (Salmonella typhi) [mg/L] | MIC [2] [mg/L]
Cc1ccc(Oc2nc3ccc(C)cc3cc2C=O)cc1 | 1000 (≈ 3610 µM) | 200 (≈ 721 µM) | 50 (≈ 180 µM) | 84 | 200 (≈ 721 µM) | 200 (≈ 721 µM) | 500 (≈ 1800 µM) | 250 (≈ 901 µM) | 100 (≈ 361 µM) | –
O=Cc1cc2ccccc2nc1Oc1ccc(Cl)cc1 | > 1000 | 62.5 (≈ 220 µM) | 100 (≈ 352 µM) | 64 | 500 (≈ 1760 µM) | 500 (≈ 1760 µM) | 250 (≈ 881 µM) | 200 (≈ 705 µM) | 200 (≈ 705 µM) | –
O=Cc1cc2ccccc2nc1Oc1ccccc1 | > 1000 | 500 (≈ 2010 µM) | 500 (≈ 2010 µM) | 95 | 500 (≈ 2010 µM) | 500 (≈ 2010 µM) | > 1000 | 1000 (≈ 4010 µM) | 500 (≈ 2010 µM) | 260 (≈ 1040 µM)
NYSTATIN | 100 | – | – | – | – | – | 100 | – | – | –
CC1(C)S[C@@H]2[C@H](NC(=O)[C@H](N)c3ccccc3)C(=O)N2[C@H]1C(=O)O [AMPICILLIN] | – | 100 (≈ 286 µM) | 100 (≈ 286 µM) | – | 100 (≈ 286 µM) | 250 (≈ 715 µM) | – | 250 (≈ 715 µM) | 100 (≈ 286 µM) | –
Cc1ccc(Oc2nc3ccccc3cc2C=O)cc1 | 500 (≈ 1900 µM) | 250 (≈ 950 µM) | 100 (≈ 380 µM) | 74 | 250 (≈ 950 µM) | 250 (≈ 950 µM) | 500 (≈ 1900 µM) | 500 (≈ 1900 µM) | 100 (≈ 380 µM) | –
COC1=CC(=O)C[C@@H](C)[C@]12Oc1c(Cl)c(OC)cc(OC)c1C2=O [GRISEOFULVIN] | 100 (≈ 283 µM) | – | – | – | – | – | 500 (≈ 1420 µM) | – | – | –
COc1ccc2nc(Oc3ccc(Cl)cc3)c(C=O)cc2c1 | 1000 (≈ 3190 µM) | 250 (≈ 797 µM) | 200 (≈ 637 µM) | 54 | 200 (≈ 637 µM) | 200 (≈ 637 µM) | 500 (≈ 1590 µM) | 200 (≈ 637 µM) | 200 (≈ 637 µM) | –
COc1ccc2nc(Oc3ccccc3)c(C=O)cc2c1 | > 1000 | 200 (≈ 716 µM) | 62.5 (≈ 224 µM) | 42 | 200 (≈ 716 µM) | 250 (≈ 895 µM) | 1000 (≈ 3580 µM) | 100 (≈ 358 µM) | 100 (≈ 358 µM) | –
Cc1ccc2nc(Oc3ccccc3)c(C=O)cc2c1 | 500 (≈ 1900 µM) | 500 (≈ 1900 µM) | 200 (≈ 760 µM) | 62 | 250 (≈ 950 µM) | 200 (≈ 760 µM) | 250 (≈ 950 µM) | 250 (≈ 950 µM) | 200 (≈ 760 µM) | –
COc1ccc2nc(Oc3ccc(C)cc3)c(C=O)cc2c1 | 1000 (≈ 3410 µM) | 500 (≈ 1700 µM) | 250 (≈ 852 µM) | 23 | 500 (≈ 1700 µM) | 500 (≈ 1700 µM) | 250 (≈ 852 µM) | 250 (≈ 852 µM) | 250 (≈ 852 µM) | –
NNC(=O)c1ccncc1 [ISONIAZID] | – | – | – | – | – | – | – | – | – | 0.2 (≈ 1.46 µM)
Cc1ccc2nc(Oc3ccc(Cl)cc3)c(C=O)cc2c1 | 1000 (≈ 3360 µM) | 250 (≈ 840 µM) | 250 (≈ 840 µM) | 93 | 500 (≈ 1680 µM) | 500 (≈ 1680 µM) | 500 (≈ 1680 µM) | 500 (≈ 1680 µM) | 100 (≈ 336 µM) | 310 (≈ 1040 µM)
